# Laboratory results: ChEMBL document CHEMBL1127359, “Synthetic laminin-like peptides and pseudopeptides as potential antimetastatic agents” (1994)
# Square brackets hold non-standard residues; d marks the D form. Peptide text beside a SMILES is read from it. Phe(4-NH2) = Nc1ccc(C[C@H](N)C(=O)O)cc1; Phe(4-F) = N[C@@H](Cc1ccc(F)cc1)C(=O)O
# Tests used:
# Assay type in all cases: functional, cell-based
# B16-F10 [1] = test: Antimetastatic activity against HT1080 and B16F10 cells in cell attachment assay; low attachment activity
# B16-F10 [2] = test: Antimetastatic activity against HT1080 and B16F10 cells in cell attachment assay; Low attachment activity
# B16-F10 [3] = test: Antimetastatic activity against HT1080 and B16F10 cells in cell attachment assay; moderate attachment activity
# Method in brief: (§1)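 Peptide dissolved in water with a drop of acetic acid and dried overnight onto culture wells (amount given is quantity dried on plastic). Wells blocked with EMEM/3% BSA 30 min at 37 °C, then EMEM/0.02% BSA. HT-1080 or B16F10 cells (4 × 10⁴) added, 1 h at 37 °C, 5% CO₂. PBS wash; attached cells fixed, stained and counted (eight fields/well) or trypsinized and Coulter-counted; duplicate wells, mean ± SD.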
# B16-F10 [4] = test: Antimetastatic activity against HT1080 and B16F10 cells in cell attachment assay; high, but not maximal, attachment activity; method in brief: as §1
# B16-F10 [5] = test: Antimetastatic activity against HT1080 and B16F10 cells in cell attachment assay; high attachment activity with about 70% of cells attached
# B16-F10 [6] = test: Antimetastatic activity against HT1080 and B16F10 cells in cell attachment assay; Moderate attachment activity; method in brief: as §1
# B16-F10 [7] = test: Antimetastatic activity against HT1080 and B16F10 cells in cell attachment assay; Moderat attachment activity; method in brief: as §1
molecule,measurement,setting,value
CC[C@H](C)[C@H](NC(=O)[C@@H](N)Cc1ccc(O)cc1)C(=O)NCCN[C@@H](CO)C(=O)N[C@@H](CCCN=C(N)N)C(N)=O,Activity,B16-F10 [1],low attachment activity
CC[C@H](C)[C@H](NC(=O)[C@@H](N)Cc1ccc(O)cc1)C(=O)NCC(=O)N[C@@H](CO)C(=O)N[C@@H](CCCN=C(N)N)C(N)=O,Activity,B16-F10 [2],Low attachment activity
CC[C@H](C)[C@@H](C(=O)NCC(=O)N[C@@H](CO)C(=O)N[C@@H](CCCN=C(N)N)C(N)=O)N(C=O)C[C@@H](N)Cc1ccc(O)cc1,Activity,B16-F10 [3],moderate attachment activity
CC[C@H](C)[C@H](NC(=O)[C@H](N)Cc1ccc(O)cc1)C(=O)NCC(=O)N[C@@H](CO)C(=O)N[C@@H](CCCN=C(N)N)C(N)=O,Activity,B16-F10 [2],Low attachment activity
CC[C@H](C)[C@H](NC(=O)[C@@H](N)Cc1ccc(N)cc1)C(=O)NCC(=O)N[C@@H](CO)C(=O)N[C@@H](CCCN=C(N)N)C(N)=O (H-[Phe(4-NH2)]IGSR-NH2),Activity,B16-F10 [4],"high, but not maximal, attachment activity"
H-CYIGSRYIGSRYIGSR-NH2,Activity,B16-F10 [5],high attachment activity with about 70% of cells attached
CC[C@H](C)[C@H](NC(=O)[C@@H](N)Cc1ccc(F)cc1)C(=O)NCC(=O)N[C@@H](CO)C(=O)N[C@@H](CCCN=C(N)N)C(N)=O (H-[Phe(4-F)]IGSR-NH2),Activity,B16-F10 [6],Moderate attachment activity
CC[C@H](C)[C@H](NC(=O)[C@@H](N)Cc1ccc(O)cc1)C(=O)NCC(=O)N[C@@H](CO)CN[C@@H](CCCN=C(N)N)C(N)=O,Activity,B16-F10 [2],Low attachment activity
CC[C@H](C)[C@H](NC(=O)[C@H](N)Cc1ccc(O)cc1)C(=O)NCC(=O)N[C@@H](CO)C(=O)N[C@@H](CCCN=C(N)N)C(=O)O [LAMININ],Activity,B16-F10 [5],high attachment activity with about 70% of cells attached
CC[C@H](C)[C@H](NC[C@@H](N)Cc1ccc(O)cc1)C(=O)NCC(=O)N[C@@H](CO)C(=O)N[C@@H](CCCN=C(N)N)C(N)=O,Activity,B16-F10 [7],Moderat attachment activity
CC[C@H](C)[C@@H](CNCC(=O)N[C@@H](CO)C(=O)N[C@@H](CCCN=C(N)N)C(N)=O)NC(=O)[C@@H](N)Cc1ccc(O)cc1,Activity,B16-F10 [1],low attachment activity
H-FIGSR-NH2,Activity,B16-F10 [2],Low attachment activity
